Experimental data from ChEMBL document CHEMBL1142860, “Potent antitubulin tumor cell cytotoxins based on 3-aroyl indazoles” (J Med Chem, 2007).

Tests used:
HeLa = assay: Cytotoxicity against human HeLa cells; assay type: cell-based
How it was run: (§1)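 Cells in exponential growth seeded at 4000–6000 per well, held 24 h at 37 °C, 5% CO2 before compound; T0 population read by AlamarBlue at time of addition. Compounds in DMSO diluted into complete medium; 72 h exposure at 37 °C, 5% CO2. Viable cells quantified with AlamarBlue; IC50 as 50% growth inhibition; triplicate.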

Tubulin [1] = assay: Displacement of [3H]colchicine from tubulin in MCF7 cells; assay type: cell-based, Homo sapiens
How it was run: (§2)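 Purified tubulin (bovine brain, HeLa or MCF-7 source) preincubated with compound 10 min at 37 °C, then [3H]colchicine added and incubated a further 30 min at 37 °C. Samples spotted on DE81 filters, washed three times to remove unbound label; bound [3H]colchicine counted by scintillation.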

HCT-15 = assay: Antiproliferative activity against drug resistant HCT15 cell line expressing MDR1 by Alamar Blue assay; assay type: functional, cell-based; settings: Homo sapiens; how it was run: as §1
NCI-H69 = assay: Antiproliferative activity against drug sensitive NCI-H69 cell line by Alamar Blue assay; assay type: functional, cell-based; settings: Homo sapiens; how it was run: as §1
Tubulin [2] = assay: Displacement of [3H]colchicine from tubulin in HeLa cells; assay type: cell-based, Homo sapiens; how it was run: as §2
ACHN = assay: Antiproliferative activity against drug resistant ACHN cell line expressing MDR1 by Alamar Blue assay; assay type: functional, cell-based; settings: Homo sapiens; how it was run: as §1
H69AR = assay: Antiproliferative activity against drug resistant H69AR cell line expressing MRP1 by Alamar Blue assay; assay type: functional, cell-based; settings: Homo sapiens; how it was run: as §1
NCI-H460 = assay: Inhibition of proliferation of human H460 cells; assay type: functional, cell-based; how it was run: as §1
[3] = Antiproliferative activity against drug sensitive Messa cell line by Alamar Blue assay; assay type: functional, cell-based; settings: Homo sapiens, MES-SA; how it was run: as §1
[4] = Inhibition of bovine tubulin polymerization; set-up: species or system Bos taurus
How it was run: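 Purified bovine tubulin incubated with compound in buffer with 10% glycerol using a commercial kit; microtubule formation followed as rise in fluorescence intensity of the reaction mixture; IC50 from concentration-dependent inhibition.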

HT-29 = assay: Cytotoxicity against human HT29 cells; assay type: cell-based
How it was run: (§3)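 Exponentially growing cells seeded at 4000–6000 per well and incubated 24 h (37 °C, 5% CO₂) before dosing. Cell population at time of drug addition (T₀) measured by AlamarBlue. Compounds dissolved in DMSO, diluted in complete medium, and exposed for 72 h. Viable cells quantified by AlamarBlue. IC₅₀ is 50% growth inhibition. Assays run in triplicate.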

[5] = Antiproliferative activity against drug resistant Messa/DX5 cell line expressing MDR1 by Alamar Blue assay; assay type: functional, cell-based; settings: Homo sapiens, MES-SA/Dx5; how it was run: as §1
Bos taurus = species: Bos taurus; assay: (§4) Displacement of [3H]colchicine from tubulin in bovine brain at 500 nM; how it was run: as §2
[6] = as §4; set-up: species or system Bos taurus; how it was run: as §2
PC-3 = assay: Cytotoxicity against human PC3 cells; assay type: cell-based; how it was run: as §3

Structure (SMILES)	IC50 (HCT-15)	IC50 (NCI-H69)	IC50 (ACHN)	IC50 (H69AR)	IC50 (NCI-H460)	IC50 [3]	IC50 [5]	further results
COc1cc(C(=O)c2n[nH]c3c(C#CCO)c(OC)ccc23)cc(OC)c1OC	1.9 nM	1.6 nM	1.6 nM	2.6 nM	8 nM	1.7 nM	1.8 nM	IC50 (HeLa): 0.8 nM; IC50 (Tubulin [1]): 240 nM; IC50 (Tubulin [2]): 46 nM; IC50 [4]: 6000 nM; IC50 (HT-29): 1 nM; Activity (Bos taurus): 70%; IC50 [6]: 500 nM; IC50 (PC-3): 1 nM
COc1cc(C(=O)c2n[nH]c3c(C#C[C@H](C)O)c(OC)ccc23)cc(OC)c1OC					14 nM			
COc1ccc2c(C(=O)c3cc(OC)c(OC)c(OC)c3)c[nH]c2c1					16 nM			
COc1cc2c(c(OC)c1OC)-c1ccc(OC)c(=O)cc1[C@@H](NC(C)=O)CC2 [COLCHICINE]	100 nM		39.8 nM			6.3 nM	63 nM	
COc1cc(C(=O)c2n[nH]c3c(C#C[C@@H](C)O)c(OC)ccc23)cc(OC)c1OC					29 nM			
COc1cccc2c1C(=O)c1c(O)c3c(c(O)c1C2=O)C[C@@](O)(C(C)=O)C[C@@H]3O[C@H]1C[C@H](N)[C@H](O)[C@H](C)O1 [DAUNORUBICIN]	> 400 nM	100 nM	63 nM	> 1000 nM		20 nM	> 400 nM	
COc1cc(C(=O)c2n[nH]c3c(/C=C\CO)c(OC)ccc23)cc(OC)c1OC					13 nM			
COc1cc(C(=O)c2n[nH]c3c(C#CCCCO)c(OC)ccc23)cc(OC)c1OC					8 nM			
CC#Cc1c(OC)ccc2c(C(=O)c3cc(OC)c(OC)c(OC)c3)c[nH]c12					> 1000 nM			
CC[C@]1(O)C[C@@H]2CN(CCc3c([nH]c4ccccc34)[C@@](C(=O)OC)(c3cc4c(cc3OC)N(C)[C@H]3[C@@](O)(C(=O)OC)[C@H](OC(C)=O)[C@]5(CC)C=CCN6CC[C@]43[C@@H]65)C2)C1 [VINBLASTINE]	79.4 nM	1.6 nM	25 nM	1.6 nM		1.6 nM	8.9 nM	
COc1cc(C(=O)c2n[nH]c3c(C#CCN)c(OC)ccc23)cc(OC)c1OC					247 nM			
C#Cc1c(OC)ccc2c(C(=O)c3cc(OC)c(OC)c(OC)c3)n[nH]c12		2.5 nM	1.6 nM	2.2 nM	3 nM	1.9 nM	3.9 nM	IC50 (HeLa): 2.3 nM; IC50 (HT-29): 1.7 nM; IC50 (PC-3): 3 nM
COc1cc(C(=O)c2n[nH]c3c(C#CCCO)c(OC)ccc23)cc(OC)c1OC					14 nM			
CC(=O)O[C@H]1C(=O)[C@@]2(C)[C@H]([C@H](OC(=O)c3ccccc3)[C@]3(O)C[C@H](OC(=O)[C@H](O)[C@@H](NC(=O)c4ccccc4)c4ccccc4)C(C)=C1C3(C)C)[C@]1(OC(C)=O)CO[C@@H]1C[C@@H]2O [PACLITAXEL]	79.4 nM	1.9 nM	25 nM	2.5 nM		1.6 nM	> 1000 nM	
COc1ccc(/C=C\c2cc(OC)c(OC)c(OC)c2)cc1O [COMBRETASTATIN A4]	2.5 nM	1.7 nM	1.6 nM	2.5 nM	10 nM	1.6 nM	1.4 nM	IC50 (HeLa): 2.7 nM; IC50 (HT-29): > 1000 nM; IC50 (PC-3): 3.2 nM
CC#Cc1c(OC)ccc2c(C(=O)c3cc(OC)c(OC)c(OC)c3)n[nH]c12	1.9 nM	1.6 nM	1.6 nM	2.5 nM	1 nM	1.6 nM	1.9 nM	IC50 (HeLa): 0.9 nM; IC50 (HT-29): 3 nM; IC50 (PC-3): 1.1 nM
COc1cc(C(=O)c2n[nH]c3c(C#CC(C)(C)O)c(OC)ccc23)cc(OC)c1OC					195 nM			
COc1cc(C(=O)c2n[nH]c3c(CCCO)c(OC)ccc23)cc(OC)c1OC					283 nM			
